# Laboratory results: ChEMBL document CHEMBL4052591, “Evaluation of Jatrophane Esters from Euphorbia spp. as Modulators of Candida albicans Multidrug Transporters” (2017)
# The source made the active and inactive calls. The calls are words filed in the database; no cut-off is given here.
# Legend:
# Candida albicans [1] = assay: Inhibition of Candida albicans CDR1 transporter expressed in Saccharomyces cerevisiae AD cells assessed as nile red accumulation at 70 uM after 30 mins by flow cytometric analysis relative to control; assay type: cell-based
# Procedure, shortened: (§1)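 S. cerevisiae AD strains overexpressing CaCdr1p (AD-CDR1) or CaMdr1p (AD-MDR1) were grown at 30 °C from OD600 0.1 to 0.25. They were resuspended as a 5% suspension in YEPD:water 1:2. Nile Red (7 μM final) was given ± inhibitor (70 μM) for 30 min at 30 °C. Accumulation was read by flow cytometry on 10 000 cells. Means ± SD, three independent experiments.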
# Candida albicans [2] = assay: Inhibition of Candida albicans MDR1 transporter expressed in Saccharomyces cerevisiae AD cells assessed as nile red dye accumulation at 70 uM after 30 mins by flow cytometric analysis relative to control; assay type: cell-based; procedure, shortened: as §1
Structure (SMILES),inhibition (Candida albicans [1]),inhibition (Candida albicans [2])
C=C1[C@@H](OC(C)=O)[C@H]2[C@@H](OC(C)=O)[C@](C)(O)C[C@]2(OC(C)=O)C(=O)[C@H](C)/C=C/C(C)(C)C(=O)[C@H](OC(=O)C(C)C)[C@H]1OC(C)=O,inactive,inactive
C=C1[C@@H](OC(C)=O)[C@H]2[C@@H](OC(C)=O)[C@](C)(O)C[C@]2(OC(C)=O)C(=O)[C@H](C)/C=C/C(C)(C)C(=O)[C@H](OC(=O)/C(C)=C/C)[C@H]1OC(C)=O,inactive,inactive
C=C1[C@@H](OC(=O)c2ccccc2)[C@H]2[C@@H](O)[C@](C)(OC(C)=O)C[C@]2(O)C(=O)[C@@H](C)/C=C/C(C)(C)[C@H](OC(C)=O)[C@H](O)[C@H]1OC(=O)c1ccccc1,inactive,inactive
C=C1[C@@H](OC(C)=O)[C@H]2[C@@H](OC(=O)c3ccccc3)[C@@H](C)C[C@]2(O)[C@H](O)[C@H](C)/C=C/C(C)(C)C(=O)[C@H](OC(C)=O)[C@H]1OC(C)=O,inactive,inactive
C=C1[C@@H](OC(=O)C(C)C)[C@H]2[C@@H](OC(=O)c3ccccc3)[C@](C)(OC(C)=O)C[C@]2(O)C(=O)[C@@H](C)/C=C/C(C)(C)[C@H](OC(C)=O)[C@H](OC(C)=O)[C@H]1OC(=O)C(C)C,inactive,inactive
C=C1[C@@H](OC(C)=O)[C@H]2[C@@H](OC(=O)c3ccccc3)[C@@H](C)C[C@]2(O)[C@H](O)[C@H](C)/C=C/C(C)(C)C(=O)[C@H](O)[C@H]1OC(C)=O,inactive,inactive
C=C1[C@@H](OC(=O)C(C)C)[C@H]2[C@@H](OC(=O)C(C)C)[C@](C)(OC(C)=O)C[C@]2(O)C(=O)[C@@H](C)/C=C/C(C)(C)[C@H](OC(C)=O)[C@H](OC(C)=O)[C@H]1OC(=O)c1ccccc1,inactive,inactive
C=C1[C@@H](OC(C)=O)[C@H]2[C@@H](OC(C)=O)[C@](C)(OC(C)=O)C[C@]2(OC(C)=O)C(=O)[C@H](C)/C=C/C(C)(C)C(=O)[C@H](OC(C)=O)[C@H]1OC(C)=O,inactive,inactive
C=C1[C@@H](OC(=O)c2ccccc2)[C@H]2[C@@H](O)[C@](C)(OC(C)=O)C[C@]2(O)C(=O)[C@@H](C)/C=C/C(C)(C)[C@H](OC(C)=O)[C@H](OC(C)=O)[C@H]1OC(=O)c1ccccc1,inactive,inactive
CC(=O)O[C@H]1[C@@H](OC(C)=O)C(C)(C)/C=C/[C@@](C)(O)C(=O)[C@@]2(OC(C)=O)C[C@@](C)(OC(C)=O)[C@H](OC(C)=O)[C@@H]2[C@H]2OC(=O)CC[C@@]2(OC(C)=O)[C@@H]1OC(=O)C(C)C,inactive,inactive
C=C1[C@@H](OC(=O)C(C)C)[C@H]2[C@@H](OC(C)=O)[C@](C)(OC(=O)c3cccnc3)C[C@]2(O)C(=O)[C@@H](C)/C=C/C(C)(C)[C@H](OC(=O)c2cccnc2)[C@H](OC(C)=O)[C@H]1OC(=O)c1ccccc1,inactive,inactive
C=C1[C@@H](OC(=O)C(C)C)[C@H]2[C@@H](O)[C@](C)(OC(C)=O)C[C@]2(O)C(=O)[C@@H](C)/C=C/C(C)(C)[C@H](OC(C)=O)[C@H](OC(C)=O)[C@H]1OC(=O)c1ccccc1,inactive,inactive
C=C1[C@@H](OC(=O)c2ccccc2)[C@H]2[C@@H](OC(C)=O)[C@](C)(O)C[C@]2(O)C(=O)[C@@H](C)/C=C/C(C)(C)[C@H](OC(C)=O)[C@H](OC(C)=O)[C@H]1OC(=O)c1cccnc1,inactive,inactive
C=C1[C@@H](OC(=O)C(C)C)[C@H]2[C@@H](OC(C)=O)[C@@H](C)C[C@]2(O)C(=O)[C@@H](C)/C=C/C(C)(C)[C@H](OC(C)=O)[C@H](OC(C)=O)[C@H]1OC(=O)c1ccccc1,inactive,inactive
C=C1[C@@H](OC(=O)C(C)C)[C@H]2[C@@H](OC(C)=O)[C@](C)(O)C[C@]2(O)C(=O)[C@@H](C)/C=C/C(C)(C)[C@H](OC(C)=O)[C@H](OC(C)=O)[C@H]1OC(=O)c1ccccc1,inactive,inactive
C=C1[C@@H](OC(C)=O)[C@H]2[C@@H](OC(C)=O)[C@](C)(OC(C)=O)C[C@]2(OC(C)=O)C(=O)[C@H](C)/C=C/C(C)(C)C(=O)[C@H](OC(=O)/C(C)=C/C)[C@H]1OC(C)=O,inactive,inactive
C=C1[C@@H](OC(=O)C(C)C)[C@H]2[C@@H](OC(C)=O)[C@](C)(OC(C)=O)C[C@]2(O)C(=O)[C@@H](C)/C=C/C(C)(C)[C@H](OC(C)=O)[C@H](OC(C)=O)[C@H]1OC(=O)c1ccccc1,inactive,inactive
C=C1[C@@H](OC(C)=O)[C@H]2[C@@H](OC(C)=O)[C@](C)(OC(=O)c3cccnc3)C[C@]2(OC(C)=O)C(=O)[C@@H](C)/C=C/C(C)(C)[C@H](OC(=O)c2cccnc2)[C@H](OC(C)=O)[C@H]1OC(=O)c1ccccc1,inactive,inactive
C=C1[C@@H](OC(C)=O)[C@H]2[C@@H](OC(=O)c3ccccc3)[C@@H](C)C[C@]2(O)[C@H](OC(C)=O)[C@H](C)/C=C/[C@@](C)(CO)C(=O)[C@H](O)[C@H]1OC(C)=O,inactive,inactive
CC(=O)O[C@H]1[C@@H](OC(C)=O)C(C)(C)/C=C/[C@@](C)(O)C(=O)[C@@]2(O)C[C@@](C)(OC(C)=O)[C@H](OC(C)=O)[C@@H]2[C@H]2OC(=O)CC[C@@]2(OC(=O)C(C)C)[C@@H]1OC(=O)C(C)C,inactive,inactive
C=C1[C@@H](OC(C)=O)[C@H]2[C@@H](OC(C)=O)[C@](C)(OC(C)=O)C[C@]2(OC(C)=O)C(=O)[C@H](C)/C=C/C(C)(C)C(=O)[C@H](OC(=O)c2ccccc2)[C@H]1OC(C)=O,inactive,inactive
C=C1[C@@H](OC(C)=O)[C@H]2[C@@H](OC(C)=O)[C@](C)(OC(=O)c3cccnc3)C[C@]2(O)C(=O)[C@@H](C)/C=C/C(C)(C)[C@H](OC(=O)c2cccnc2)[C@H](OC(C)=O)[C@H]1OC(=O)c1ccccc1,inactive,inactive
C=C1[C@@H](OC(C)=O)[C@H]2[C@@H](OC(C)=O)[C@](C)(O)C[C@]2(OC(C)=O)C(=O)[C@H](C)/C=C/C(C)(C)C(=O)[C@H](OC(=O)c2ccccc2)[C@H]1OC(C)=O,inactive,inactive
CC(=O)O[C@H]1[C@@H](OC(C)=O)C(C)(C)/C=C/[C@H](C)C(=O)[C@@]2(OC(C)=O)C[C@@](C)(OC(C)=O)[C@H](O)[C@@H]2[C@H]2OC(=O)CC[C@@]2(OC(C)=O)[C@@H]1OC(=O)C(C)C,inactive,inactive
"C=C1CCC2[C@@H](/C=C(\C)C(=O)[C@@]3(OC(C)=O)C[C@H](C)[C@H](OC(C)=O)[C@@H]3[C@H]1OC(C)=O)C2(C)C (single isomer, unassigned)",inactive,inactive
C=C1[C@@H](OC(C)=O)[C@H]2[C@@H](OC(C)=O)[C@](C)(OC(=O)c3cccnc3)C[C@]2(OC(C)=O)C(=O)[C@@H](C)/C=C/C(C)(C)[C@H](OC(=O)c2cccnc2)[C@H](OC(C)=O)[C@H]1OC(=O)C(C)C,inactive,inactive
